Measured values pooled from the literature.
Lines come from different studies, so protocols differ.
Observed: cell growth or viability

SMILES | cell line | assay | conditions | IC50
CCOC(=O)c1c(C)nc2ccc(-c3ccc(F)cc3F)cc2c1O | MDA-MB-468 | MTT | 48 h | 8 µM
COc1ccc(Cn2nc(-c3ccc(CO)o3)c3ccccc32)cc1 | RBE | ATP luminescence | – | 1.12 µM
Cc1nnc(-c2nn(Cc3ccc(Cl)cc3Cl)c3ccccc23)o1 | human Fibroblast | – | 48 h | 97.5 µM
COc1cccc2c1C(=O)c1c(O)c3c(c(O)c1C2=O)C[C@@](O)(C(=O)CO)C[C@@H]3O[C@H]1C[C@H](N)[C@H](O)[C@H](C)O1 | RBE | – | 96 h | 0.0214 µM
CC(O)c1ccc(-c2nn(Cc3ccccc3)c3ccccc23)o1 (stereo not shown) | RBE | ATP luminescence | – | 6.92 µM
C/C(=N\CCNCC/N=C(\C)c1c(O)c2ccccc2oc1=O)c1c(O)c2ccccc2oc1=O | BEAS-2B | MTT | 48 h | 13.3 µM
Cc1nc2ccc(-c3ccc(F)c(F)c3)cc2c(O)c1C(=O)O | MDA-MB-468 | MTT | 48 h | ≥ 100 µM
Fc1ccc2c(-c3ncc(-c4ccccc4)o3)nn(Cc3ccccc3)c2c1 | human Fibroblast | – | 48 h | 198 µM
OC1CCN(c2ccc(/C=N/NC(=S)Nc3ccc(Cl)cc3)cc2)CC1 | BEAS-2B | MTT | 24 h | 13.7 µM
OCc1ccc(N2CCc3cccc(F)c3C2)cc1Cl | RBE | ATP luminescence | – | < 0.2 µM
Nc1nc2cc(CC[C@H]3C[C@@H](n4ccc5c(N)ncnc54)[C@H](O)[C@@H]3O)ccc2cc1Br | MDA-MB-435S | CCK-8 | 72 h | > 100 µM
COc1cccc2c1C(=O)c1c(O)c3c(c(O)c1C2=O)C[C@@](O)(C(=O)CO)C[C@@H]3O[C@H]1C[C@H](N)[C@H](O)[C@H](C)O1 | BEAS-2B | MTT | 48 h | 4.08 µM
FC(F)(F)c1ccc(-c2noc(-c3nn(Cc4ccc(Cl)cc4Cl)c4ccccc34)n2)cc1 | human Fibroblast | – | 48 h | 130 µM
Cc1cccc(C)c1NC(=S)N/N=C/c1ccc(N2CCC(O)CC2)cc1 | BEAS-2B | MTT | 24 h | 12.7 µM
CCOC(=O)c1c(C)nc2ccc(-c3ccc(F)cc3)cc2c1O | MDA-MB-468 | MTT | 48 h | 5 µM
CC(=O)ON=C1C=CC(=C(C#N)c2ccccc2)C=C1 | human Fibroblast | MTT | 24 h | 25.9 mg/L
c1ccc(Cn2nc(-c3nc(-c4ccccc4)n[nH]3)c3ccccc32)cc1 | human Fibroblast | – | 48 h | 72.6 µM
CN1CCC(NC2CCc3[nH]c4c(C(N)=O)ccc(-c5ccccc5Cl)c4c3C2)CC1 (stereo not shown) | RBE | – | 96 h | 0.00146 µM
c1ccc2c(c1)ncn2Cn1cncn1 | BEAS-2B | MTT | 24 h | 264 µM

SMILES | cell line | assay | conditions | IC50
C/C(=N\c1nc(N)nc(/N=C(\C)c2c(O)c3ccccc3oc2=O)n1)c1c(O)c2ccccc2oc1=O | BEAS-2B | MTT | 48 h | 64.3 µM
FC(F)(F)c1ccc(-c2nnc(-c3nn(Cc4ccc(Cl)cc4Cl)c4ccccc34)o2)cc1 | human Fibroblast | – | 48 h | 100 µM
Cc1sc2c(c1C)C(c1ccc(Cl)cc1)=N[C@@H](CC(=O)NCCCCNC(=O)COc1cccc3c1C(=O)N(C1CCC(=O)NC1=O)C3=O)c1nnc(C)n1-2 (stereo partly shown) | KATO III | CCK-8 | 72 h | > 10 µM
NCc1ccc(-c2nn(Cc3ccccc3)c3ccccc23)o1 | RBE | ATP luminescence | – | 2.4 µM
Fc1ccc2c(-c3nnc(Cc4ccccc4)[nH]3)nn(Cc3ccc(Cl)cc3Cl)c2c1 | human Fibroblast | – | 48 h | 584 µM
Cc1nc2ccc(-c3ccc(OCc4ccccc4)c(F)c3)cc2c(O)c1C(=O)O | MDA-MB-468 | MTT | 48 h | ≥ 100 µM
OC1CCN(c2ccc(/C=N/NC(=S)Nc3ccc(Br)cc3)cc2)CC1 | BEAS-2B | MTT | 24 h | 19.8 µM
OCc1ccc(-c2nn(Cc3cccc(Cl)c3)c3ccccc23)o1 | RBE | ATP luminescence | – | 1.41 µM
C/C(=N\C(=N)/N=C(\C)c1c(O)c2ccccc2oc1=O)c1c(O)c2ccccc2oc1=O | BEAS-2B | MTT | 48 h | 44.5 µM
COc1cccc(Cn2nc(-c3ccc(CO)o3)c3ccccc32)c1 | RBE | ATP luminescence | – | 0.468 µM
OCn1cncn1 | BEAS-2B | MTT | 24 h | > 800 µM
c1ccc(-c2noc(-c3nn(Cc4ccncc4)c4ccccc34)n2)cc1 | human Fibroblast | – | 48 h | 51.4 µM
CCOC(=O)c1c(C)nc2ccc(-c3ccc(OCc4ccccc4)c(F)c3)cc2c1O | MDA-MB-468 | MTT | 48 h | 2 µM
CC(C)CNC(=S)N/N=C/c1ccc(N2CCC(O)CC2)cc1 | BEAS-2B | MTT | 24 h | 10.8 µM
OCc1ccc(-c2nn(Cc3ccccc3)c3ncccc23)o1 | RBE | ATP luminescence | – | 15.5 µM
OC1CCN(c2ccc(/C=N/NC(=S)Nc3ccc(F)cc3)cc2)CC1 | BEAS-2B | MTT | 24 h | 29.1 µM
OCc1ccc(-c2nn(-c3ccccc3)c3ccccc23)o1 | RBE | ATP luminescence | – | 4.27 µM
COc1ccc2c(-c3nc(-c4ccccc4)no3)nn(Cc3ccncc3)c2c1 | human Fibroblast | – | 48 h | 123 µM
